Tests used:
[1] = tested on: L1210; test: Tested in vitro for the cytotoxicity as number of viable cells against L1210 cell line after 4 hr treatment and 48 hr incubation in drug-free medium at conc. of 10E-6; conditions: Mus musculus, L1210, 4 h treatment, 48 h drug-free incubation; read-out: ID50 (the source's name)
[2] = tested on: L1210; test: Tested in vivo for optimal non-toxic dose against L1210 cell line in CDF1 mice; type: ADME, organism-based; conditions: mouse
Outline: (§1)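 CDF1 mice inoculated intraperitoneally with 10⁵ L1210 or L1210/L-PAM cells per mouse, then treated intraperitoneally after tumor transplant. T/C % = median survival time of treated mice / median survival time of controls × 100. Activity criterion is T/C ≥ 125%. Optimal nontoxic dose (OD) is defined as a dose below LD10.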

[3] = tested on: L1210; test: Median survival time of treated to the control mice with L1210 tumor cells; type: functional, Mus musculus
Outline: as §1

[4] = tested on: L1210/LPAM; test: Tested in vivo for optimal non-toxic dose against L1210/LPAM cell line in CDF1 mice; type: ADME, organism-based; conditions: mouse
Outline: as §1

[5] = tested on: HeLa; test: Tested in vitro for the dose inhibiting cell proliferation by 50% against HeLa cell line after 24 hr treatment at conc. of 10E-6; type: functional; conditions: Homo sapiens, read-out: ID50 (the source's name)
[6] = Tested in vitro for the resistance index ratio (ID50) of L1210/LPAM to L1210 cell line; type: functional
Outline: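 Resistance index = ID50 (L1210/L-PAM) / ID50 (L1210), where ID50 is the dose inhibiting proliferation by 50%. Cells were exposed to drug for 4 h, then incubated 48 h in drug-free medium. Culture was RPMI 1640 with 10% fetal calf serum, glutamine and antibiotics, at 37 °C in 5% CO2.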

[7] = tested on: HEp-2; test: Tested in vitro for the cytotoxicity as number of viable cells against Hep-2 cell line after 72 hr treatment at conc. of 10E-6; type: functional; conditions: Homo sapiens, HEp-2, 72 h; read-out: ID50 (the source's name)
Outline: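 Cytotoxicity read as number of viable cells. Hep-2 (MEM) received 72-h continuous drug treatment. L1210 and L1210/L-PAM (RPMI 1640) received 4-h treatment followed by 48-h incubation in drug-free medium. Media contained 10% fetal calf serum, glutamine, streptomycin and penicillin, at 37 °C in humidified 5% CO2.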

[8] = tested on: L1210/LPAM; test: Tested in vitro for the cytotoxicity as number of viable cells against L1210/LPAM cell line after 4 hr treatment and 48 hr incubation in drug-free medium at conc. of 10E-6; conditions: Mus musculus, 48 h drug-free incubation, read-out: ID50 (the source's name)
[9] = tested on: L1210/LPAM; test: Median survival time of treated to the control was determined in L1210/LPAM cell line; type: functional, Mus musculus
Outline: as §1

[10] = tested on: L1210; test: Median survival time of treated to the control was determined in L1210 cell line; type: functional, Mus musculus
Outline: as §1

Compound	IC50 [1] [µM]	OD [2]	T/C [3] [%]	OD [4] [mg/kg]	IC50 [5] [µM]	Ratio [6]	IC50 [7] [µM]	IC50 [8] [µM]	T/C [9] [%]	T/C [10] [%]
Cl.Cn1cc(NC(=O)c2cc(NC(=O)c3cc(N(CCCl)CCCl)cn3C)cn2C)cc1C(=O)NCCC(=N)N	3.53	1.56 M	138	1.56	1.95	1.3	1.22	4.56	122	
Cl.Cn1cc(NC(=O)c2cc(NC(=O)c3cc(NC(=O)c4cc(N(CCCl)CCCl)cn4C)cn3C)cn2C)cc1C(=O)NCCC(=N)N	0.08	0.39 mg/kg	188	0.39	0.06	0.87	0.1	0.07	167	
Cl.Cn1cc(NC(=O)c2cc(NC(=O)c3cc(NC(=O)c4cc(N(CCCl)CCCl)cs4)cn3C)cn2C)cc1C(=O)NCCC(=N)N	1.93	1.56 mg/kg	132	1.56	0.05	0.69	0.09	1.32	111	
N[C@@H](Cc1ccc(N(CCCl)CCCl)cc1)C(=O)O [MELPHALAN]	1.7	10 mg/kg		10	1.77	7.7	0.98	13.1	104	192
Cn1cc(NC(=O)c2cc(NC(=O)c3cc(NC=O)cn3C)cn2C)cc1C(=O)NCCC(=N)N [STALLIMYCIN]	488	200 mg/kg	113	200	48	0.7	97	343	106	
Cl.Cn1cc(NC(=O)c2cc(NC(=O)c3cc(NC(=O)c4ccc(N(CCCl)CCCl)cc4)cn3C)cn2C)cc1C(=O)NCCC(=N)N [TALLIMUSTINE CHLORIDE]	1.22	3.12 mg/kg	175	3.12	0.02		0.19	0.36	144	

— ChEMBL document CHEMBL1124685, “Synthesis, DNA-binding properties, and antitumor activity of novel distamycin derivatives” (J Med Chem, 1989)
